# From ChEMBL document CHEMBL4680166, “Dual-functional conjugates improving cancer immunochemotherapy by inhibiting tubulin polymerization and indoleamine-2,3-dioxygenase” (Eur J Med Chem, 2020)
# pIC50: −log10 of the molar value. Calls of active or inactive are those of the source. The rule behind the calls is not given here.
# Columns and labels:
# HUVEC = experiment: Cytotoxicity against HUVEC cells assessed as inhibition of cell proliferation measured after 72 hrs by MTT assay; assay type: cell-based; conditions: Homo sapiens
# Procedure, shortened: (§1)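 Cells (A549, PC-3, HeLa, HUVEC) grown in DMEM with 10% FBS at 37 °C, 5% CO₂. Seeded at 5 × 10⁴ cells/well and allowed 24 h to attach, then exposed 72 h to a concentration series from DMSO stocks. MTT was added for 4 h and formazan dissolved in DMSO, read at 490 nm. Survival taken relative to untreated control. IC50 by Bliss method, three repeats.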
# HeLa [1] = experiment: Induction of apoptosis in human HeLa cells assessed as mitochondrial membrane potential dissipation at 0.5 uM incubated for 24 hrs by JC-1 staining based flow cytometry (reference value: 6.6%); assay type: functional
# HeLa [2] = experiment: Induction of apoptosis in human HeLa cells assessed as mitochondrial membrane potential dissipation by measuring increase in green fluorescence intensity at 0.5 uM incubated for 24 hrs by JC-1 staining based fluorescence microscopic analysis; assay type: functional, cell-based
# HeLa [3] = experiment: Induction of apoptosis in human HeLa cells assessed as upregulation of caspase-3 protein expression at 0.5 uM measured after 24 hrs by western blot analysis; assay type: functional, cell-based
# Procedure, shortened: (§2)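 HeLa cells were treated 24 h at 37 °C and lysed in buffer containing PMSF. Protein quantified by BCA, equal amounts separated by SDS-PAGE and transferred to nitrocellulose. Blocked in 5% milk, primary antibodies overnight at 4 °C, peroxidase secondary 2 h at 25 °C. Detection by chemiluminescence, β-actin as loading control.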
# PC-3 = experiment: Anticancer activity against human PC3 cells assessed as inhibition of cell proliferation measured after 72 hrs by MTT assay; assay type: functional, cell-based; conditions: PC-3, 72 h; procedure, shortened: as §1
# [4] = Toxicity in BALB/c nude mouse transfected with human HeLa cells assessed as body weight changes at 30 mg/kg/day, iv for 21 days; assay type: organism-based; conditions: in vivo, 504 h, time 21 day
# Procedure, shortened: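 Five-week-old male BALB/c nude mice (18-22 g) were inoculated s.c. in the right armpit with HeLa cells (1 × 10⁷ cells/0.1 mL/mouse). At a tumour volume of 120-150 mm³, mice were randomised, five per group. Dosing was i.v. via the tail vein once daily for 21 days, in Tween 80/physiological saline; controls got an equal volume of saline. Body weight was recorded every 2 days.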
# HeLa [5] = experiment: Induction of apoptosis in human HeLa cells assessed as cell membrane integrity loss, chromatin condensation and apoptotic body formation by measuring reduction in green fluorescence intensity at 0.5 uM measured after 24 hrs by AO/EB dual staining based fluorescence microscopy; assay type: functional
# HeLa [6] = experiment: Induction of apoptosis in human HeLa cells assessed as viable cells at 0.5 uM measured after 24 hrs by Annexin-V-FITC and PI staining based flow cytometry (reference value: 96.3%); assay type: functional; conditions: read-out: Activity
# Procedure, shortened: (§3)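 HeLa cells were treated 24 h, washed twice in PBS and resuspended in binding buffer. Stained with annexin V-FITC and PI for 30 min in the dark at room temperature, then analysed by flow cytometry.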
# [7] = Toxicity in BALB/c nude mouse transfected with human HeLa cells assessed as kidney damage at 15 mg/kg/day, iv for 21 days by H&E staining based immunohistochemistry; assay type: organism-based; conditions: in vivo, 504 h, time 21 day
# Procedure, shortened: (§4)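 After 3 weeks of daily iv dosing of HeLa-xenografted nude mice, organs were taken from one mouse per group. Fixed in 4% paraformaldehyde, paraffin-embedded and sectioned. Stained with Harris hematoxylin and eosin-phloxine, then examined microscopically for histopathology.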
# HeLa [8] = experiment: Induction of apoptosis in human HeLa cells assessed as cell membrane integrity loss, chromatin condensation and apoptotic body formation by measuring strengthened orange fluorescence intensity at 0.5 uM measured after 24 hrs by AO/EB dual staining based fluorescence microscopy; assay type: functional
# HeLa [9] = experiment: Inhibition of IDO1 expression in hIFNgamma-stimulated human HeLa cells at 0.5 uM measured after 24 hrs by western blot assay; assay type: functional; procedure, shortened: as §2
# HeLa [10] = experiment: Inhibition of cell migration in human HeLa cells at 0.5 uM measured after 24 hrs by wound healing assay (reference value: 61%); assay type: functional
# Procedure, shortened: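 Confluent HeLa monolayers were scratched with a pipette tip and washed with ice-cold PBS. Incubated 24 h at 37 °C in DMEM/10% FBS containing compound. Wounds were photographed at 0 and 24 h and migration distance measured manually.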
# A549 = experiment: Anticancer activity against human A549 cells assessed as inhibition of cell proliferation measured after 72 hrs by MTT assay; assay type: functional, cell-based; conditions: A549, 72 h; procedure, shortened: as §1
# HeLa [11] = experiment: Anticancer activity against human HeLa cells assessed as inhibition of cell proliferation measured after 72 hrs by MTT assay; assay type: functional, cell-based; procedure, shortened: as §1
# [12] = Toxicity in BALB/c nude mouse transfected with human HeLa cells assessed as kidney damage at 30 mg/kg/day, iv for 21 days by H&E staining based immunohistochemistry; assay type: organism-based; conditions: in vivo, 504 h, time 21 day
# Procedure, shortened: (§5)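 HeLa xenografts were grown s.c. in male BALB/c nude mice, which received i.v. tail-vein doses once daily for 21 days in Tween 80/saline vehicle, with saline controls. After 3 weeks the mice were sacrificed. Organs from one mouse per group were fixed in 4% paraformaldehyde, paraffin-embedded and sectioned. Sections were dewaxed, stained with Harris hematoxylin and eosin-phloxine, and examined microscopically for histopathologic changes.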
# [13] = Toxicity in BALB/c nude mouse transfected with human HeLa cells assessed as lung damage at 15 mg/kg/day, iv for 21 days by H&E staining based immunohistochemistry; assay type: organism-based; conditions: in vivo, 504 h, time 21 day; procedure, shortened: as §4
# [14] = Toxicity in BALB/c nude mouse […] with human HeLa cells assessed as body weight changes at 15 mg/kg/day, iv for 21 days; assay type: organism-based; conditions: in vivo, 504 h, time 21 day
# HeLa [15] = experiment: Induction of apoptosis in human HeLa cells assessed as early apoptotic cells at 0.5 uM measured after 24 hrs by Annexin-V-FITC and PI staining based flow cytometry (reference value: 2.58%); assay type: functional; procedure, shortened: as §3
# HeLa [16] = experiment: Induction of intracellular reactive oxygen species generation in human HeLa cells at 0.5 uM measured after 24 hrs by DCFH-DA staining based flow cytometry relative to CA-4; assay type: functional
# [17] = Toxicity in BALB/c nude mouse transfected with human HeLa cells assessed as liver damage at 30 mg/kg/day, iv for 21 days by H&E staining based immunohistochemistry; assay type: organism-based; conditions: in vivo, 504 h, time 21 day; procedure, shortened: as §5
# [18] = Toxicity in BALB/c nude mouse transfected with human HeLa cells assessed as lung damage at 30 mg/kg/day, iv for 21 days by H&E staining based immunohistochemistry; assay type: organism-based; conditions: in vivo, 504 h, time 21 day; procedure, shortened: as §5
# HeLa [19] = experiment: Induction of apoptosis in human HeLa cells assessed as late apoptotic cells at 0.5 uM measured after 24 hrs by Annexin-V-FITC and PI staining based flow cytometry (reference value: 0.199%); assay type: functional; procedure, shortened: as §3
# Tubulin (Homo sapiens) = Tubulin (Homo sapiens) (UniProt P68371+Q9H4B7+P0DPH7+P68366+Q13509+Q71U36+P04350+Q3ZCM7+P07437+P68363+Q9BQE3+Q6PEY2+Q13885+Q9BVA1+Q9BUF5); experiment: Inhibition of tubulin polymerization in human HeLa cells assessed as disruption of microtubule network organization measured after 24 hrs by DAPI staining based immunofluorescence method; assay type: cell-based; conditions: dose 0.1-0.5 µM
# Procedure, shortened: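 HeLa cells in six-well plates were treated 24 h. Fixed in 4% paraformaldehyde (37 °C, 15 min), permeabilised with 0.5% Triton X-100 and blocked with 10% goat serum. Incubated with α-tubulin primary antibody overnight, then fluorescent secondary antibody 1 h, with DAPI for nuclei. Imaged by confocal microscopy.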
smiles,measurement,setting,value
COc1ccc(/C=C\c2cc(OC)c(OC)c(OC)c2)cc1OC(=O)c1cccc(Cn2cc(CCOC(=O)[C@H](N)Cc3cn(C)c4ccccc34)nn2)c1,pIC50,HUVEC,5.82
same,Activity,HeLa [1],68.8%
same,Activity,HeLa [2],Active
same,Activity,HeLa [3],Active
same,pIC50,PC-3,6.34
same,Activity,[4],Non-Toxic
same,Activity,HeLa [5],Active
same,viability at 0.5 µM,HeLa [6],47.3%
same,Activity,[7],Non-Toxic
same,Activity,HeLa [8],Active
same,inhibition,HeLa [9],Active
same,inhibition at 0.5 µM,HeLa [10],88%
same,pIC50,A549,6.66
same,pIC50,HeLa [11],7.15
same,Activity,[12],Non-Toxic
same,Activity,[13],Non-Toxic
same,Activity,[14],Non-Toxic
same,Activity,HeLa [15],41.1%
same,fold change (FC),HeLa [16],2.3
same,Activity,[17],Non-Toxic
same,Activity,[18],Non-Toxic
same,Activity,HeLa [19],11%
same,inhibition,Tubulin (Homo sapiens),Dose-dependent effect
